Where only a bound is given, the exact number is not on record here.

We go through 21 molecules from ChEMBL document CHEMBL3352278, “Design and discovery of 5-hydroxy-6-oxo-1,6-dihydropyrimidine-4-carboxamide inhibitors of HIV-1 integrase” (Bioorg Med Chem, 2014).

The nature of data set [1]: Cytotoxicity against human MT4 cells assessed as cell viability by MTT assay. Format: cell-based. The procedure, abridged:
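Uninfected MT-4 cells run in parallel with the antiviral assay, exposed to 5-fold serial dilutions of compound. Viability read by MTT; CC50 is the concentration reducing viability by 50%.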

Data set [2] deals with Human immunodeficiency virus 1. The data set is described as follows: Antiviral activity against wild-type HIV1 3B infected in human MT4 cells assessed as inhibition of viral cytopathic effect by MTT assay. Format: functional, organism-based. Conditions: Human immunodeficiency virus 1, 3B. The method in brief:
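MT-4 cells infected with 100–300 CCID50 of titrated HIV-1 IIIB stock in the presence of 5-fold serial dilutions of compound (DMSO stocks, diluted in DMSO). Protection against virus-induced cytopathic effect read by MTT; EC50 taken as the concentration giving 50% protection.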
A general note: Cytopathic effects are the visible damage that an infection or toxin causes in cultured cells.

Data set [3] deals with T1, Human immunodeficiency virus type 1 integrase (Human immunodeficiency virus 1, UniProt Q7ZJM1). The data set is described as follows: Inhibition of HIV1 recombinant wild type integrase 3'-processing activity by gel-based assays.
Data set [4] can be described thus: Therapeutic index, ratio of CC50 for human MT4 cells to EC50 for HIV1 3B infected in human MT4 cells. Format: cell-based. As to conditions: HIV1 3B infected MT4 cells, read-out: Ratio CC50/EC50. The procedure, abridged:
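Computed as CC50/EC50, both from parallel MTT assays in MT-4 cells, with and without infection by 100–300 CCID50 HIV-1 IIIB, using 5-fold serial compound dilutions.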

Data set [5] has as its target T1, Human immunodeficiency virus type 1 integrase. The data set is described as follows: Inhibition of HIV1 recombinant wild type integrase strand transfer activity by gel-based assay.
Data set [6] in a line: Retention time of the compound by HPLC. Format: physicochemical.

T1 sequence (Q7ZJM1 whole entry): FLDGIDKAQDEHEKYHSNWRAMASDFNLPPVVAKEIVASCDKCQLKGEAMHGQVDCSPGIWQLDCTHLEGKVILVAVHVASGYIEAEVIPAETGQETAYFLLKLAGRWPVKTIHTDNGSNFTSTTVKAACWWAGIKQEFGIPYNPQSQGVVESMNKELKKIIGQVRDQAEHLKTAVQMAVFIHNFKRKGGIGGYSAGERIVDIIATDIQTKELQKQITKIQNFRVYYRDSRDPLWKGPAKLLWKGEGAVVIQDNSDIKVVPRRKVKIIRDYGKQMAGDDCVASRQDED

Consider `O=C(NCc1ccc(Cl)cc1)c1nc(-c2ccc(F)cc2)[nH]c(=O)c1O`, for which the CC50 in data set [1] came out at 44 µM. Further, in data set [2], the EC50 turned out to be 8.1 µM. The 50% inhibitory concentration (IC50) is 9 µM in data set [3] and 0.8 µM in data set [5]. The selectivity ratio in data set [4] is 5. The molecule also yielded a Retention_time in data set [6] of 5.03 min.

Turning to `O=C(NCc1ccc(F)cc1)c1nc(-c2ccccc2F)[nH]c(=O)c1O`, the IC50 came to 16 µM in data set [3] and 2 µM in data set [5]. Also, the Retention_time in data set [6] came to 2.949 min.

Regarding `O=C(NCc1ccc(F)cc1)c1nc(-c2ccccc2)[nH]c(=O)c1O`, the IC50 in data set [3] was 17 µM; in data set [5], 1 µM. This molecule also displayed a Retention_time in data set [6] of 2.378 min.

For the molecule `O=C(NCc1ccc(F)cc1)c1nc(-c2ccc(F)cc2)[nH]c(=O)c1O`, the CC50 in data set [1] is 44 µM. In addition, the EC50 in data set [2] worked out at 1.72 µM. In addition, the half-maximal inhibitory concentration (IC50) was found to be 12 µM in data set [3] and 0.6 µM in data set [5]. Besides, in data set [4], the selectivity ratio was 26. This molecule also registered a Retention_time in data set [6] of 4.075 min.

Regarding `O=C(NCc1ccc(F)cc1)c1nc(Cc2ccc(F)cc2)[nH]c(=O)c1O`, the IC50 was > 20 µM in data set [3] and 10 µM in data set [5]. For the same molecule, in data set [6], the Retention_time was 2.989 min.

On to `O=C(NCc1ccc(F)cc1)c1nc(-c2ccc(Br)cc2)[nH]c(=O)c1O`, for which the IC50 is 3 µM in data set [3] and 1 µM in data set [5]. For the same molecule, in data set [6], the Retention_time was determined as 2.385 min.

As to `O=C(NCc1ccccc1)c1nc(-c2ccccc2)nc(O)c1O`, the CC50 in data set [1] was 50.7 µM. For the same molecule, the EC50 in data set [2] turned out to be 5.65 µM. In addition, the figures for the IC50 in data set [3] and in data set [5] were > 20 µM and 8 µM, respectively. Further, the selectivity ratio in data set [4] is 9. In data set [6], the Retention_time is 2.288 min.

Take `O=C(NCCc1ccc(F)cc1)c1nc(-c2ccc(F)cc2)[nH]c(=O)c1O`: the CC50 in data set [1] came out at 30 µM. Further, the 50% effective concentration (EC50) in data set [2] was > 30 µM. For the same molecule, the IC50 in data set [3] was 17 µM; in data set [5] it was 4 µM. Further, the Retention_time in data set [6] came to 4.748 min.

For `O=C(NCc1cccc(F)c1)c1nc(-c2ccc(F)cc2)[nH]c(=O)c1O`, in data set [1], the CC50 was 49.5 µM. In data set [2], the EC50 worked out at 7.34 µM. The IC50 in data set [3] was found to be 20 µM; in data set [5], 3 µM. Further, in data set [4], the selectivity ratio came to 7. Moreover, the Retention_time in data set [6] was 4.349 min.

For the molecule `Cc1ccc(CNC(=O)c2nc(-c3ccc(F)cc3)[nH]c(=O)c2O)cc1C`, the CC50 in data set [1] was found to be 33.5 µM. Further, the EC50 in data set [2] was 2.7 µM. Moreover, the IC50 turned out to be 16 µM in data set [3] and 0.5 µM in data set [5]. Besides, the selectivity ratio in data set [4] turned out to be 12. This molecule also displayed a Retention_time in data set [6] of 6.437 min.

Take `O=C(NCc1ccc(Br)cc1)c1nc(-c2ccc(F)cc2)[nH]c(=O)c1O`: the CC50 in data set [1] came out at 47.5 µM. Further, in data set [2], the EC50 came to 11 µM. The figures for the IC50 in data set [3] and in data set [5] were 11 µM and 0.5 µM, respectively. For the same molecule, in data set [4], the selectivity ratio amounted to 4. In data set [6], this molecule came in with a Retention_time of 5.373 min.

As to `O=C(NCc1cccc(Cl)c1F)c1nc(-c2ccc(F)cc2)[nH]c(=O)c1O`, the CC50 in data set [1] was determined as 48 µM. The EC50 in data set [2] was determined as 2.61 µM. The IC50 in data set [3] was determined as 13 µM; in data set [5], 1.4 µM. For the same molecule, in data set [4], the selectivity ratio turned out to be 18. The Retention_time in data set [6] was 2.309 min.

With `O=C(NCc1ccc(F)c(Cl)c1)c1nc(-c2ccc(F)cc2)[nH]c(=O)c1O`, the CC50 in data set [1] was 45.5 µM. The EC50 in data set [2] is 1.3 µM. Also, the IC50 in data set [3] was found to be 6 µM; in data set [5], 4 µM. Besides, the selectivity ratio in data set [4] was determined as 35. Further, the Retention_time in data set [6] turned out to be 3.56 min.

For `O=C(NCc1ccc(O)cc1)c1nc(-c2ccc(F)cc2)[nH]c(=O)c1O`, in data set [1], the 50% cytotoxic concentration (CC50) was 49 µM. The EC50 in data set [2] came out at 6.71 µM. Further, the IC50 was > 20 µM in data set [3] and 6 µM in data set [5]. Also, the selectivity ratio in data set [4] is 7. The same molecule gave a Retention_time in data set [6] of 2.846 min.

For the molecule `COc1ccc(CNC(=O)c2nc(-c3ccc(F)cc3)[nH]c(=O)c2O)cc1`, the CC50 in data set [1] amounted to 44 µM. Moreover, the EC50 in data set [2] amounted to 7.61 µM. The IC50 in data set [3] was 16 µM; in data set [5], 2 µM. The selectivity ratio in data set [4] is 6. This molecule also showed a Retention_time in data set [6] of 4.134 min.

`O=C(NCc1cc(F)c(F)c(F)c1)c1nc(-c2ccc(F)cc2)[nH]c(=O)c1O`: the CC50 in data set [1] was found to be 34.5 µM. Further, the EC50 in data set [2] was found to be 4.64 µM. In addition, the results for the IC50 in data set [3] and in data set [5] were 14 µM and 8 µM, respectively. Moreover, the selectivity ratio in data set [4] was 7. Also, the Retention_time in data set [6] was determined as 3.549 min.

As for `O=C(NCc1ccc(F)c(F)c1)c1nc(-c2ccc(F)cc2)[nH]c(=O)c1O`, in data set [1], the CC50 stood at 31 µM. In addition, the EC50 in data set [2] turned out to be 5.17 µM. The IC50 in data set [3] stood at 17 µM; in data set [5] it was 1 µM. In data set [4], the selectivity ratio was determined as 6. The Retention_time in data set [6] is 4.39 min.

Turning to `O=C(NCc1ccccc1F)c1nc(-c2ccc(F)cc2)[nH]c(=O)c1O`, in data set [1], the CC50 was 28.5 µM. Besides, the EC50 in data set [2] amounted to 7.81 µM. The IC50 in data set [3] stood at 20 µM; in data set [5] it was 7 µM. The selectivity ratio in data set [4] came to 4. Further, the Retention_time in data set [6] is given as 2.395 min.

In the case of `O=C(NCc1ccc(F)cc1)c1nc(-c2cccc(F)c2)[nH]c(=O)c1O`, the IC50 came out at 5 µM in data set [3] and 1 µM in data set [5]. The Retention_time in data set [6] stood at 2.379 min.

For `O=C(NCc1ccc(F)cc1)c1nc(-c2ccc(Cl)cc2)[nH]c(=O)c1O`, the results for the IC50 in data set [3] and in data set [5] were 5 µM and 2 µM, respectively. The molecule further displayed a Retention_time in data set [6] of 2.306 min.

With `O=C(NCc1cccc(Cl)c1)c1nc(-c2ccc(F)cc2)[nH]c(=O)c1O`, the CC50 in data set [1] is 35 µM. Also, the EC50 in data set [2] came to 1.91 µM. The concentration for half-maximal inhibition (IC50) in data set [3] worked out at 20 µM; in data set [5] it was 1.4 µM. For the same molecule, in data set [4], the selectivity ratio amounted to 18. In data set [6], the Retention_time is recorded as 5.251 min.

As usually defined, the CC50 is the concentration at which the toxic effect on the cells reaches its halfway point. As a reminder, the EC50 is the concentration giving half of the maximal effect. A word on the IC50: it is the concentration at which inhibition is half-maximal.
